Data from ChEMBL document CHEMBL4689842, “EUbOPEN Chemogenomics Library wave 1” (2021).

Test system: HEK-293T
Test: Multiplex assay against HEK293T;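 on Population Tubulin-Different-Phenotype (%): share of the cells with healthy nuclei that show this phenotype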
Type: toxicity, cell-based
Conditions: human
Outline: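 Live cells carried four stains from seeding: Hoechst33342, BioTracker Green Microtubule Cytoskeleton Dye, MitoTracker Red and Annexin V Alexa Fluor 680. They were imaged on a CQ1 microscope at 37°C and 5% CO2 after compound addition. Using CellPathfinder machine-learning gating, cells were split into Hoechst high-intensity objects or normal cells, normal cells into healthy, pyknosed or fragmented nuclei, and pyknosed cells into mitotic or apoptotic; tubulin, mitochondrial-mass and membrane-permeability phenotypes are per cents of healthy-nucleus cells.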

[1] = 12 h, 1 µM, compound concentration 1 uM, replicate 1
[2] = 12 h, 1 µM, compound concentration 1 uM, replicate 2
[3] = 12 h, 10 µM, compound concentration 10 uM, replicate 1
[4] = 12 h, 10 µM, compound concentration 10 uM, replicate 2
[5] = 24 h, 1 µM, compound concentration 1 uM, replicate 1
[6] = 24 h, 1 µM, compound concentration 1 uM, replicate 2
[7] = 24 h, 10 µM, compound concentration 10 uM, replicate 1
[8] = 24 h, 10 µM, compound concentration 10 uM, replicate 2
[9] = 48 h, 1 µM, compound concentration 1 uM, replicate 1
[10] = 48 h, 1 µM, compound concentration 1 uM, replicate 2
[11] = 48 h, 10 µM, compound concentration 10 uM, replicate 1
[12] = 48 h, 10 µM, compound concentration 10 uM, replicate 2

## Cc1cc(C)c(S(=O)(=O)N(Cc2ccc(-c3cccc(S(C)(=O)=O)c3)cc2)Cc2ccc(C(F)(F)F)o2)c(C)c1
[1]
  Population Apoptotic (%): 47%
  Population Fragmented Nuclei (%): 13%
  Population Healthy Nuclei (%): 36%
  Population Hoechst High Intensity Objects (%): 10%
  Population Membrane Permeable-Phenotype (%): 3%
  Population Mitochondria Different-Phenotype (%): 81%
  Population Mitotic Cells (%): 52%
  Population Normal (%): 89%
  Population Pyknosed Nuclei (%): 49%
  Population Tubulin-Different-Phenotype (%): 59%
  Total Cell Count: 263
[2]
  Population Apoptotic (%): 13%
  Population Fragmented Nuclei (%): 6%
  Population Healthy Nuclei (%): 49%
  Population Hoechst High Intensity Objects (%): 4%
  Population Membrane Permeable-Phenotype (%): 9%
  Population Mitochondria Different-Phenotype (%): 13%
  Population Mitotic Cells (%): 86%
  Population Normal (%): 95%
  Population Pyknosed Nuclei (%): 43%
  Population Tubulin-Different-Phenotype (%): 9%
  Total Cell Count: 213
[3]
  Population Apoptotic (%): 52%
  Population Fragmented Nuclei (%): 12%
  Population Healthy Nuclei (%): 35%
  Population Hoechst High Intensity Objects (%): 14%
  Population Membrane Permeable-Phenotype (%): 10%
  Population Mitochondria Different-Phenotype (%): 89%
  Population Mitotic Cells (%): 47%
  Population Normal (%): 85%
  Population Pyknosed Nuclei (%): 51%
  Population Tubulin-Different-Phenotype (%): 90%
  Total Cell Count: 216
[4]
  Population Apoptotic (%): 6%
  Population Fragmented Nuclei (%): 9%
  Population Healthy Nuclei (%): 48%
  Population Hoechst High Intensity Objects (%): 2%
  Population Membrane Permeable-Phenotype (%): 5%
  Population Mitochondria Different-Phenotype (%): 20%
  Population Mitotic Cells (%): 93%
  Population Normal (%): 97%
  Population Pyknosed Nuclei (%): 41%
  Population Tubulin-Different-Phenotype (%): 16%
  Total Cell Count: 145
[5]
  Population Apoptotic (%): 43%
  Population Fragmented Nuclei (%): 13%
  Population Healthy Nuclei (%): 44%
  Population Hoechst High Intensity Objects (%): 9%
  Population Membrane Permeable-Phenotype (%): 2%
  Population Mitochondria Different-Phenotype (%): 66%
  Population Mitotic Cells (%): 56%
  Population Normal (%): 90%
  Population Pyknosed Nuclei (%): 42%
  Population Tubulin-Different-Phenotype (%): 49%
  Total Cell Count: 304
[6]
  Population Apoptotic (%): 9%
  Population Fragmented Nuclei (%): 6%
  Population Healthy Nuclei (%): 64%
  Population Hoechst High Intensity Objects (%): 2%
  Population Membrane Permeable-Phenotype (%): 10%
  Population Mitochondria Different-Phenotype (%): 10%
  Population Mitotic Cells (%): 90%
  Population Normal (%): 97%
  Population Pyknosed Nuclei (%): 29%
  Population Tubulin-Different-Phenotype (%): 29%
  Total Cell Count: 261
[7]
  Population Apoptotic (%): 52%
  Population Fragmented Nuclei (%): 13%
  Population Healthy Nuclei (%): 38%
  Population Hoechst High Intensity Objects (%): 15%
  Population Membrane Permeable-Phenotype (%): 9%
  Population Mitochondria Different-Phenotype (%): 74%
  Population Mitotic Cells (%): 47%
  Population Normal (%): 84%
  Population Pyknosed Nuclei (%): 48%
  Population Tubulin-Different-Phenotype (%): 89%
  Total Cell Count: 225
[8]
  Population Apoptotic (%): 11%
  Population Fragmented Nuclei (%): 7%
  Population Healthy Nuclei (%): 72%
  Population Hoechst High Intensity Objects (%): 3%
  Population Membrane Permeable-Phenotype (%): 6%
  Population Mitochondria Different-Phenotype (%): 10%
  Population Mitotic Cells (%): 88%
  Population Normal (%): 96%
  Population Pyknosed Nuclei (%): 19%
  Population Tubulin-Different-Phenotype (%): 24%
  Total Cell Count: 187
[9]
  Population Apoptotic (%): 46%
  Population Fragmented Nuclei (%): 13%
  Population Healthy Nuclei (%): 61%
  Population Hoechst High Intensity Objects (%): 8%
  Population Membrane Permeable-Phenotype (%): 4%
  Population Mitochondria Different-Phenotype (%): 38%
  Population Mitotic Cells (%): 53%
  Population Normal (%): 91%
  Population Pyknosed Nuclei (%): 25%
  Population Tubulin-Different-Phenotype (%): 39%
  Total Cell Count: 387
[10]
  Population Apoptotic (%): 9%
  Population Fragmented Nuclei (%): 6%
  Population Healthy Nuclei (%): 81%
  Population Hoechst High Intensity Objects (%): 2%
  Population Membrane Permeable-Phenotype (%): 7%
  Population Mitochondria Different-Phenotype (%): 5%
  Population Mitotic Cells (%): 90%
  Population Normal (%): 97%
  Population Pyknosed Nuclei (%): 11%
  Population Tubulin-Different-Phenotype (%): 20%
  Total Cell Count: 474
[11]
  Population Apoptotic (%): 45%
  Population Fragmented Nuclei (%): 13%
  Population Healthy Nuclei (%): 60%
  Population Hoechst High Intensity Objects (%): 6%
  Population Membrane Permeable-Phenotype (%): 7%
  Population Mitochondria Different-Phenotype (%): 57%
  Population Mitotic Cells (%): 54%
  Population Normal (%): 93%
  Population Pyknosed Nuclei (%): 25%
  Population Tubulin-Different-Phenotype (%): 80%
  Total Cell Count: 302
[12]
  Population Apoptotic (%): 16%
  Population Fragmented Nuclei (%): 8%
  Population Healthy Nuclei (%): 84%
  Population Hoechst High Intensity Objects (%): 1%
  Population Membrane Permeable-Phenotype (%): 3%
  Population Mitochondria Different-Phenotype (%): 3%
  Population Mitotic Cells (%): 84%
  Population Normal (%): 98%
  Population Pyknosed Nuclei (%): 6%
  Population Tubulin-Different-Phenotype (%): 9%
  Total Cell Count: 367
